What was measured:
[1] = biological target: T1, Muscarinic acetylcholine receptor M4 (Homo sapiens, UniProt P08173); assay: Displacement of [3H]-NMS from muscarinic M4 receptor (unknown origin) expressed in CHO-K1 cell membranes assessed as inhibition constant by radioligand competition analysis; parameters: species or system Cell membrane
T1 sequence (P08173 whole entry): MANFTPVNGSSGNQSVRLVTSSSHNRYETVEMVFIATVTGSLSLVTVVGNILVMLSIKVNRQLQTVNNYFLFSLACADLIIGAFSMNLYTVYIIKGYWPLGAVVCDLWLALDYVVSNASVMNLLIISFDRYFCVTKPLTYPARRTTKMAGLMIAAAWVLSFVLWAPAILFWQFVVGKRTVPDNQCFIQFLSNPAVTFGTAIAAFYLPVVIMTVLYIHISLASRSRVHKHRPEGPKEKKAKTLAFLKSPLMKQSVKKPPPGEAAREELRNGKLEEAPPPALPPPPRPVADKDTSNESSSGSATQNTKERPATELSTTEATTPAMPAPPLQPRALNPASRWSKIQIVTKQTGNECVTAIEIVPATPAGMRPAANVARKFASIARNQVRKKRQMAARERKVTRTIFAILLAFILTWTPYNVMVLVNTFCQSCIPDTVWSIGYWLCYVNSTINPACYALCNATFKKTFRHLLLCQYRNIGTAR
Procedure, shortened: (§1)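 Inhibition constants came from radioligand competition binding. Acetylcholine and atropine were included as positive controls for competitive binding. Values are given as mean ± SEM.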

[2] = biological target: T2, Muscarinic acetylcholine receptor M1 (Homo sapiens, UniProt P11229); assay: Displacement of [3H]-NMS from muscarinic M1 receptor (unknown origin) expressed in CHO-K1 cell membranes assessed as inhibition constant by radioligand competition analysis; parameters: species or system Cell membrane; procedure, shortened: as §1
T2 sequence (P11229 whole entry): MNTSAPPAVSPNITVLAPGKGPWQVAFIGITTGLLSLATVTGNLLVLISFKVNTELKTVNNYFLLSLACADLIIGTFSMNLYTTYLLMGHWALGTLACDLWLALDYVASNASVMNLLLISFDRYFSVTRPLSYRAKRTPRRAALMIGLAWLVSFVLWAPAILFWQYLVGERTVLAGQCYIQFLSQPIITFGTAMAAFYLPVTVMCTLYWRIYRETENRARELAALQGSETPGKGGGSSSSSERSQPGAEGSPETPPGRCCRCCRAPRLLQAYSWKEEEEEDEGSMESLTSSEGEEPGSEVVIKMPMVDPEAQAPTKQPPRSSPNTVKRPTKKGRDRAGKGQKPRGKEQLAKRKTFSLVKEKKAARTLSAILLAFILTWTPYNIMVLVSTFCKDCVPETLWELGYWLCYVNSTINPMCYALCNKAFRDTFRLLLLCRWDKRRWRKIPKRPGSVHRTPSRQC

[3] = biological target: T3, Muscarinic acetylcholine receptor M2 (Homo sapiens, UniProt P08172); assay: Displacement of [3H]-NMS from muscarinic M2 receptor (unknown origin) expressed in CHO-K1 cell membranes assessed as inhibition constant by radioligand competition analysis; parameters: species or system Cell membrane
T3 sequence (P08172 whole entry): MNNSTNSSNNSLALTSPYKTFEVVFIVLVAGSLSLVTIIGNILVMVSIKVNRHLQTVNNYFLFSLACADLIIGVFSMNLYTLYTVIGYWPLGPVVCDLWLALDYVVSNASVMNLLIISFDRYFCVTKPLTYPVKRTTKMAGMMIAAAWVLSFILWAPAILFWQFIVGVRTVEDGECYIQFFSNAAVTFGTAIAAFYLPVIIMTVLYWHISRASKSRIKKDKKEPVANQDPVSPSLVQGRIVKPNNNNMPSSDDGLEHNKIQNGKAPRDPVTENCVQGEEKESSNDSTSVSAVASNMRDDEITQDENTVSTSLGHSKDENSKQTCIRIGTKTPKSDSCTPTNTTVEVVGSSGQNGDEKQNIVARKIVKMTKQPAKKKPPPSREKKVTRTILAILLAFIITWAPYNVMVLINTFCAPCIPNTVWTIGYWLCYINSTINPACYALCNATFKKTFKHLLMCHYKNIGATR

[4] = biological target: T3, Muscarinic acetylcholine receptor M2; assay: Antagonist activity at human muscarinic M2 receptor expressed in CHO cells co-expressing Galpha15 assessed as inhibition of acetylcholine-induced calcium mobilization relative to acetylcholine; format: functional, cell-based
[5] = biological target: Muscarinic acetylcholine receptor M3 (Homo sapiens, UniProt P20309); assay: Displacement of [3H]-NMS from muscarinic M3 receptor (unknown origin) expressed in CHO-K1 cell membranes assessed as inhibition constant by radioligand competition analysis; parameters: species or system Cell membrane; procedure, shortened: as §1
Chain of Muscarinic acetylcholine receptor M3 (P20309 whole entry): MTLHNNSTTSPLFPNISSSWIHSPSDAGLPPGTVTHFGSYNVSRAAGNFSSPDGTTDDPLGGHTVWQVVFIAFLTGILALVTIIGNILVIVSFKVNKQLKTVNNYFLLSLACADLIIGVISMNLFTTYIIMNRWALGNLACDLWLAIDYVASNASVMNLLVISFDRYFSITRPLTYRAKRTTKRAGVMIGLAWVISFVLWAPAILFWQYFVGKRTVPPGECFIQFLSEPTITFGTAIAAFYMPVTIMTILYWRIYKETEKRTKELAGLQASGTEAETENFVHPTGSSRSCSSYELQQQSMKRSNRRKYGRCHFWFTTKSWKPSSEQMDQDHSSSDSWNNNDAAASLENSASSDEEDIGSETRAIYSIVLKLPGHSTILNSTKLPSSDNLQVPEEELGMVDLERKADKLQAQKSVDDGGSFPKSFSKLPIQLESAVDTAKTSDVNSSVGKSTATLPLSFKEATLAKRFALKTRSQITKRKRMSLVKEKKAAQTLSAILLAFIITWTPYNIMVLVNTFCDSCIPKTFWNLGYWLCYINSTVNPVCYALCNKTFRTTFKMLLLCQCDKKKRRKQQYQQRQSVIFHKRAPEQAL

Structure (SMILES)	Ki [1]	Ki [2]	Ki [3]	IC50 [4]	Ki [5]
O=C(CCN1CCCc2ccccc21)NCc1ccco1	4.37 µM	2.63 µM	1.23 µM	1.12 µM	12 µM
O=C(CN1CCCc2ccc(O)cc21)N1CCCCC1	87.1 µM	> 100 µM			> 100 µM
O=C(CCN1CCCc2ccccc21)N1CCCC1	1.58 µM	1.05 µM	0.288 µM	1.82 µM	2.88 µM
O=C(CCN1CCCc2ccccc21)Nc1ccc(O)cc1F	> 100 µM	> 100 µM	64.6 µM	> 100 µM	> 100 µM
O=C(CN1CCc2ccc(F)cc21)N1CCCC1	> 100 µM	> 100 µM	50.1 µM	75.9 µM	95.5 µM
COC1CN(C(=O)CCN2CCCc3ccccc32)C1	15.8 µM	17.4 µM	3.55 µM	20.4 µM	32.4 µM
O=C(CN1CCc2ccc(Br)cc21)N1CCCCC1	> 100 µM	> 100 µM	> 100 µM	> 100 µM	> 100 µM
O=C(CCN1CCCc2ccccc21)NC1CCCCC1	0.158 µM	0.229 µM			1.74 µM
O=C(CCN1CCCc2ccccc21)Nc1nccs1	58.9 µM	1.12 µM			> 100 µM
O=C(CCN1CCCc2ccccc21)N1CCCC1CO (stereo not drawn)	11.7 µM	14.1 µM	5.13 µM	19.1 µM	32.4 µM
O=C(CCN1CCCc2ccccc21)Nc1cccnn1	14.1 µM	14.1 µM			29.5 µM
O=C(CCN1CCCc2ccccc21)N1CCCC(CO)C1 (stereo not drawn)	1.74 µM	1.45 µM	0.617 µM	0.759 µM	5.25 µM
O=C(CCN1CCCc2ccccc21)N1CCC[C@H]1CO	12.9 µM	14.1 µM	5.13 µM	17.4 µM	43.7 µM
O=C(CCN1CCCc2ccccc21)N1CCCC(O)C1 (stereo not drawn)	18.6 µM	33.1 µM	6.17 µM	29.5 µM	53.7 µM
CC1CCN(C(=O)CCN2CCCc3ccccc32)CC1	0.288 µM	0.302 µM			0.977 µM
O=C(CCN1CCCc2ccccc21)NC1CCCC1	0.257 µM	0.245 µM			2.57 µM

Second part, the molecule after the results:

Ki [1]	Ki [2]	Ki [3]	IC50 [4]	Ki [5]	Structure (SMILES)
91.2 µM	43.7 µM			44.7 µM	CCn1c2ccccc2c2ccc(NCC(=O)N3CCCCC3)cc21
25.7 µM	12.9 µM	22.9 µM	18.6 µM	21.9 µM	CC(C)(C)OC(=O)N1CCN(CC(=O)n2c3ccccc3c3ccccc32)CC1
> 100 µM	> 100 µM	95.5 µM	52.5 µM	> 100 µM	CC1CCCCN1CC(=O)n1c2ccccc2c2ccccc21 (stereo not drawn)
6.46 µM	2.04 µM			12.9 µM	O=C(CCN1CCCc2ccccc21)NCc1cccc(F)c1
0.776 µM	0.603 µM	0.407 µM	1.51 µM	2.88 µM	CC1CCCN(C(=O)CCN2CCCc3ccccc32)C1 (stereo not drawn)
1.38 µM	2.88 µM	0.389 µM	0.617 µM	7.41 µM	O=C(CN1CCCc2ccccc21)N1CCCC1
12 µM	5.01 µM	2.29 µM	0.427 µM	> 100 µM	Cn1ccc2c(NC(=O)CCN3CCCc4ccccc43)cccc21
7.24 µM	11.5 µM	3.63 µM	10.7 µM	31.6 µM	O=C(CCN1CCCc2ccccc21)N1CCCCC1CO (stereo not drawn)
0.214 µM	0.263 µM			0.776 µM	O=C(CCN1CCCc2ccccc21)Nc1ccccc1
17.8 µM	27.5 µM			55 µM	CC1CCCC(C)N1C(=O)CCN1CCCc2ccccc21 (stereo not drawn)
1.12 µM	1.15 µM			3.55 µM	C[C@@H]1CCC[C@H](C)N1C(=O)CCN1CCCc2ccccc21
